In ChEMBL document CHEMBL1128718, “2-Substituted penems with amino acid-related side chains: synthesis and antibacterial activity of a new series of beta-lactam antibiotics” (1995):
Values after ≈ are worked out from the molar mass of the structure shown.

Key:
Type in all cases: functional
Enterococcus faecalis = assay: In Vitro antibacterial activity against (Ef) Enterococcus faecalis ATCC 29212
Outline: (§1)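 Panel of standard ATCC strains plus modified strains: methicillin-resistant, hyperpermeable, β-lactamase-producing (TEM1, TEM2, SHV) and β-lactamase-lacking. MIC determined in Mueller Hinton 2 medium, inoculum 10⁴ cells/mL, incubated 24 h at 37 °C.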

Escherichia coli [1] = assay: In Vitro antibacterial activity against (Ec L) Escherichia coli […] strain; outline: as §1
Escherichia coli [2] = assay: In Vitro antibacterial activity against (Ec SHV) Escherichia coli […] strain; outline: as §1
Escherichia coli [3] = assay: In Vitro antibacterial activity against (Ec TEM1) Escherichia coli […] strain; outline: as §1
Escherichia coli [4] = assay: In Vitro antibacterial activity against (Ec TEM2) Escherichia coli […] strain; outline: as §1
Escherichia coli [5] = assay: In Vitro antibacterial activity against (Ec) Escherichia coli ATCC 25922; outline: as §1
Pseudomonas aeruginosa [6] = assay: In Vitro antibacterial activity against (Pa G242) hyperpermeable Pseudomonas aeruginosa strain; outline: as §1
Pseudomonas aeruginosa [7] = assay: In Vitro antibacterial activity against (Pa) Pseudomonas aeruginosa ATCC 27853; outline: as §1
Pseudomonas aeruginosa [8] = assay: In Vitro antibacterial activity against (Pa) hyperpermeable Pseudomonas aeruginosa […] strain; outline: as §1
Staphylococcus aureus [9] = assay: In vitro antibacterial activity against Sa MR(I) heterogeneous methicillin resistant Staphylococcus aureus
Outline: (§2)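 MIC was determined in Mueller Hinton 2 medium with an inoculum of 10⁴ cells/mL and incubation for 24 h at 37 °C. Strains: Sa(I) is S. aureus ATCC 29213; Sa MR(I) is a heterogeneous methicillin-resistant S. aureus; Sa MR(II) is a homogeneous methicillin-resistant S. aureus.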

Staphylococcus aureus [10] = assay: In vitro antibacterial activity against Sa MR(II) homogeneous methicillin resistant Staphylococcus aureus; outline: as §2
Staphylococcus aureus [11] = assay: In vitro antibacterial activity against Sa(I) Staphylococcus aureus ATCC 29213; outline: as §2
Staphylococcus aureus [12] = assay: In vitro antibacterial activity against Sa(II) Staphylococcus aureus ATCC 25923; outline: as §1
Escherichia coli [13] = assay: In Vitro antibacterial activity against (Ec DC2) hyperpermeable Escherichia coli strain; outline: as §1

C[C@@H](O)[C@H]1C(=O)N2C(C(=O)O)=C(SCCNC=N)C[C@H]12 [IMIPENEM ANHYDROUS]
MIC (Enterococcus faecalis): 0.5 µg/mL (≈ 1.67 µM) | MIC (Escherichia coli [1]): 0.12 µg/mL (≈ 0.401 µM) | MIC (Escherichia coli [2]): 0.25 µg/mL (≈ 0.835 µM) | MIC (Escherichia coli [3]): 0.25 µg/mL (≈ 0.835 µM) | MIC (Escherichia coli [4]): 0.25 µg/mL (≈ 0.835 µM) | MIC (Escherichia coli [5]): 0.12 µg/mL (≈ 0.401 µM) | MIC (Pseudomonas aeruginosa [6]): 0.25 µg/mL (≈ 0.835 µM) | MIC (Pseudomonas aeruginosa [7]): 1 µg/mL (≈ 3.34 µM) | MIC (Pseudomonas aeruginosa [8]): 0.25 µg/mL (≈ 0.835 µM) | MIC (Staphylococcus aureus [9]): 0.12 µg/mL (≈ 0.401 µM) | MIC (Staphylococcus aureus [10]): 0.25 µg/mL (≈ 0.835 µM) | MIC (Staphylococcus aureus [11]): 0.015 µg/mL (≈ 0.0501 µM) | MIC (Staphylococcus aureus [12]): 0.015 µg/mL (≈ 0.0501 µM) | MIC (Escherichia coli [13]): 0.5 µg/mL (≈ 1.67 µM)

C[C@@H](O)[C@H]1C(=O)N2C(C(=O)O)=C(COC(N)=O)S[C@H]12 [RITIPENEM]
MIC (Enterococcus faecalis): 2 µg/mL (≈ 6.94 µM) | MIC (Escherichia coli [1]): 1 µg/mL (≈ 3.47 µM) | MIC (Escherichia coli [2]): 1 µg/mL (≈ 3.47 µM) | MIC (Escherichia coli [3]): 1 µg/mL (≈ 3.47 µM) | MIC (Escherichia coli [4]): 1 µg/mL (≈ 3.47 µM) | MIC (Escherichia coli [5]): 0.5 µg/mL (≈ 1.73 µM) | MIC (Pseudomonas aeruginosa [6]): 1 µg/mL (≈ 3.47 µM) | MIC (Pseudomonas aeruginosa [7]): > 64 µg/mL | MIC (Pseudomonas aeruginosa [8]): 0.5 µg/mL (≈ 1.73 µM) | MIC (Staphylococcus aureus [9]): 0.12 µg/mL (≈ 0.416 µM) | MIC (Staphylococcus aureus [10]): 2 µg/mL (≈ 6.94 µM) | MIC (Staphylococcus aureus [11]): 0.12 µg/mL (≈ 0.416 µM) | MIC (Staphylococcus aureus [12]): 0.06 µg/mL (≈ 0.208 µM) | MIC (Escherichia coli [13]): 1 µg/mL (≈ 3.47 µM)
